Assay outcomes from PubChem BioAssay.
The sample as a whole holds a higher share of hits than the screen did.
PolyA inhibitor: yeast polyadenylation inhibition; hit rate 0.02% among 300,000; AID 1875; S. cerevisiae SKY197-pL101 polyadenylation reporter, beta-gal luminescence; efflux-impaired pdr1/pdr3 knockout yeast; score 100 = 6 SD above DMSO; activity score, % at 12 µM;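 active = lowest replicate activity score at least 50, where 100 means six control SD above control mean; inconclusive = lowest score under 50 but half or more replicates reach 50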;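 also: yeast exposed to compound for 9 h at 30 °C; higher score means more reporter readthrough which indicates perturbed polyadenylation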
NALP1 inh: inhibitors of NALP1 inflammasome in yeast | S. cerevisiae NALP1/ASC/caspase-1 growth, X-gal OD620, 72 h | inhibition, % at 10 µM | hit rate 0.61% among 280,000; in the data active = inhibition mostly above about 24%, no sharp cut-off; inactive = mostly below about 32%
Lmaj promast: reduces viability of Leishmania major promastigotes | resazurin fluorescence viability | inhibition, % at 10 µM | hit rate 9% among 200,000; in the data active = inhibition above about 50%;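 also: promastigotes grown with compound for 44 hours at 28 °C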
T cruzi repl: T. cruzi replication inhibition | T. cruzi beta-gal in NIH3T3, luminescence, 90 h | inhibition, % (no concentration beside the values) | hit rate 1.4% among 300,000 | AID 1885;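 active = mean inhibition across valid replicates above about 55%, limit read from the data; inconclusive = mean below that limit but half or more replicates reach it; inactive = mean below it, under half of replicates reach it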;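 also: signal also drops with host cell toxicity which is not excluded here; 0% = plate median of DMSO wells and 100% = zero luminescence signal; higher percent means less beta-gal luminescence so fewer parasites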
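Assay system: NIH/3T3 host cells with β-galactosidase reporter T. cruzi; input: 5,000 host fibroblasts per well; compound: single 50 nL compound addition per well in DMSO; timing: ≥90 h infection period, 3 h prior cell attachment; measured by: GalScreen β-gal luminescence, detergent lysis, 60 min; evaluation: percent inhibition of parasite-derived β-gal signal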
NLRP3 yeast inh: NALP3 inhibition in yeast; Yeast reconstituted NLRP3/ASC/caspase-1, beta-gal luminescence, 24 h; inhibition, % at 10 µM; hit rate 0.39% among 330,000;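 active = inhibition of 50% or more; inactive = inhibition below 50%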;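 also: plate controls were induced DMSO wells for no effect and uninduced yeast grown without galactose for full effect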
Calb FLC: C. albicans growth modulation with fluconazole; AID 1979; growth inhibition, % (concentration not given with the values); hit rate 0.57% among 300,000; C. albicans CaCi-2 (fluconazole-resistant clinical isolate) + fluconazole, Alamar Blue growth, 48 h;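 active = growth inhibition above about 58% in most replicates, limit read from the data, passing the limit was not always enough; inconclusive = exactly half the replicates above a set limit; inactive = most replicates below a set limit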;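 also: all wells also contain fluconazole at 8 µg/ml as a sub-toxic cotreatment; 0% = median of DMSO wells and 100% = median of geldanamycin control wells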
* = called active by the depositor; u = inconclusive; x = not tested or not shown.

SMILES	PolyA inhibitor	NALP1 inh	Lmaj promast	T cruzi repl	NLRP3 yeast inh	Calb FLC
NC(=S)NCc1cccnc1	5	-6	3	-26	3	-8
COc1cccc(/C=C2/CN(C)CC3=C2OC(N)=C(C#N)C3c2cccc(OC)c2)c1 (stereo not given)	-5	6	53*	26	14	-4
NNC(=O)c1ccc(CSc2cccc3cccnc23)cc1	2	-1	-12	-18	16	-4
CCOc1cc(CNC)ccc1OCC(=O)NC(C)(C)C	11	0	4	11	0	-6
COc1ccc(NC(=O)CSc2nc3ccccc3nc2N2CCOCC2)c(OC)c1	-4	2	x	11	10	6
Nc1cccc(Oc2ccc([N+](=O)[O-])cc2)c1	5	-8	-2	9	18	-12
CCCCCN(C(=O)CCC(=O)OCC(=O)Nc1ccc(C)cc1F)c1c(N)n(CCCC)c(=O)[nH]c1=O	-3	-4	x	12	17	3
O=C(COc1ccc(F)cc1Br)NCCCN1CCCC1=O	x	x	x	x	11	x
Cc1ccc(C(=O)C2CCN(CC(=O)Nc3nc(C)cs3)CC2)cc1	-25	21	12	-9	30	-13
Cc1cccc(Nc2c([N+](=O)[O-])cc(C(=O)N3CC(=O)Nc4ccccc43)cc2[N+](=O)[O-])c1	15	3	82*	84*	30	26
O=C(O)CC1CCS(=O)(=O)C1 (stereo not given)	11	6	-1	-3	12	-3
O=C(Nc1cccc(NC(=O)c2cccs2)c1)c1ccc([N+](=O)[O-])o1	11	x	x	68*	1	65
COc1cc(/C=C2\C(C)=C(C#N)c3nc(N)c(C#N)c(C)c32)ccc1OCC(=O)O	-3	-12	x	-3	8	-7
O=C(Nc1ccccc1Cc1ccccc1)c1ccncc1	-22	11	x	59*	-1	-11
Cc1ccc(O)c(C(=O)c2cnc3c(c2)c(-c2ccc(F)cc2)c(C#N)c(=O)n3C)c1	-5	-4	52*	2	-11	-39
Oc1ccccc1NCC(O)Cn1ccc2ccccc21 (stereo not given)	2	-1	40	20	17	31
Cc1cc(OCCOCCN(C)C)ccc1Cl	7	37	89*	36	5	-4
CCOC(=O)c1c(NC(=O)CSc2nnc(-c3ccncc3)n2Cc2ccco2)sc(C)c1C	17	7	56*	70*	2	21
N#CC1(NC(=O)COC(=O)c2cc(=O)[nH]c3ccccc23)CCCCC1	17	x	x	-7	20	6
OCCCNCc1ccc(-c2ccccc2)cc1	1	19	92*	9	6	0
CCCC(=Nc1ccccc1OC)C1=C(O)CC(c2ccccc2)CC1=O (stereo not given)	19	22	99*	-7	31	4
CCCn1c(C(=O)OC)cc2c1ccn2-c1ccc(F)cc1	-13	-9	99*	11	5	-31
CCC(C)NS(=O)(=O)c1ccc(NC(=O)CCC2CCCCC2)cc1 (stereo not given)	5	-12	-4	-1	7	3
CC(C)n1cc(-c2ccc(Cl)cc2)cc(C#N)c1=O	-5	31*	-8	10	4	-6
CCN(CC)S(=O)(=O)c1cccc(C(=O)N/N=C(\C)c2ccc(O)cc2O)c1	5	6	68*	64*	1	-12
SMILES	PolyA inhibitor	NALP1 inh	Lmaj promast	T cruzi repl	NLRP3 yeast inh	Calb FLC
COc1ccccc1/C=C/C=N/NC(=O)c1cccs1	-12	11	x	5	12	1
COc1cc(CNCCN2CCOCC2)ccc1OCc1ccc(Cl)cc1	-10	9	94*	49	15	5
CCN(CC)S(=O)(=O)c1cc(C(=O)OCC(=O)NC2CCCc3ccccc32)ccc1C (stereo not given)	-14	25	51*	-13	-15	44
CNc1ccc(Br)cc(C(=O)/C=C/c2ccc3c(c2)OCO3)c1=O	-7	-1	72*	-10	1	5
COc1cc2c(cc1OC)C(c1cc(Br)ccc1F)N(C(=O)CCl)CC2 (stereo not given)	-26	7	x	65*	-10	-3
FC(F)(F)c1cccc(Sc2cc(C(F)(F)F)nc(-c3ccccn3)n2)c1	0	18	11	28	22	-7
CCOC(=O)c1c(S(=O)(=O)N(C)Cc2ccccc2)c(C)n(C)c1C	13	9	x	9	-2	1
O=c1c2cc(Br)ccc2nc(-c2cccc(C(F)(F)F)c2)n1O	25	5	8	-8	21	90*
O=C(c1c[nH]c(C(=O)C(Cl)(Cl)Cl)c1)c1ccc(F)cc1Cl	1	-14	71*	-23	9	-16
CN(CC(=O)Nc1ccc(S(=O)(=O)N2CCCC2)cc1)Cc1ccc(Cl)cc1Cl	21	36	86*	11	-4	0
Cc1ccc(C)c(NCCC#N)c1	10	15	53*	-3	-5	-4
C=CCn1c(-c2ccc(Cl)cc2)cnc1SC(C)C(=O)NC(N)=O (stereo not given)	4	0	5	13	7	8
CC(C)OC(=O)/C(=C/c1ccc2c(c1)c1ccccc1n2C)NC(=O)c1ccccc1	-1	23	40	19	19	-6
CC1(C)C(=O)Nc2ccccc2N1C(=O)Cn1ncc(Cl)c(Cl)c1=O	-19	7	x	55*	5	7
COc1ccc(CN2CCNC(=O)C2CC(=O)N(C)Cc2nccn2C)cc1OC (stereo not given)	2	-14	0	-3	15	-27
O=C(Nc1ccc(-n2ccc(C(F)(F)F)n2)cc1)Nc1cccc(Cl)c1	-1	23	x	62*	31	-16
Cc1cccc2cc3c(N)c(C#N)sc3nc12	-65	13	-3	5	14	23
O=C(CSc1nc(-c2ccccc2)cs1)N1CCc2ccccc21	-3	-6	-3	-4	1	-7
COc1ccccc1NC(=O)Cn1cnc2c(cnn2-c2ccccc2)c1=O	13	0	1	-11	7	91*
Cc1[nH]n(-c2ccccc2)c(=O)c1/C=N/NC(=O)c1ccccc1F	29	-2	x	-11	4	-26
CC(C(=O)c1ccc(Br)cc1)[n+]1cccc(NC(=O)c2ccccc2)c1 (stereo not given)	-12	27	56*	-11	8	-22
COc1ccc(NC(=O)[C@@H](NS(=O)(=O)c2cccc(Cl)c2)C(C)C)cc1S(=O)(=O)N1CCOCC1	x	x	x	x	13	x
CCCN1Cc2cccc(C(=O)N3CCN(c4cc(Cl)ccc4C)CC3)c2C1=O	1	14	97*	13	22	-4
COc1cc2c(O)c3c(c(-c4ccc5c(c4)OCO5)c2cc1OC)C(=O)OC3	24	-6	2	57*	-7	82*
CCOC(=O)C1CCN(CC(O)COc2ccc(C(C)(C)C)cc2)CC1 (stereo not given)	-12	28	92*	0	28	-25
